Source: ChEMBL document CHEMBL1123589, “Phenylpiperazine-based radiopharmaceuticals for brain imaging. 3. Synthesis and evaluation of radioiodinated 1-alkyl-4-phenylpiperazines” (J Med Chem, 1987)

Assays:
Conditions in all cases: in vivo
Rattus norvegicus [1] = assay: The biodistribution of the [125I]-labeled compound in rats after intravenous injection was evaluated in adrenal at 0.25 hrs; value ranges from 0.58-0.61 (ID.kg/g); type: ADME, organism-based
Summary of the method: (§1)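 Male Sprague-Dawley rats (250–300 g) under ether anesthesia were given an iv injection of no-carrier-added 125I-labelled agent (10–15 μCi in 0.1 mL saline). The agent was iodinated with chloramine-T in acetate buffer and purified by C-18 HPLC. Groups of N = 3 were killed at 0.25, 1 and 4 h. Blood and tissues were weighed and γ-counted. Values are % ID·kg/g, mean (range).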

Rattus norvegicus [2] = assay: The biodistribution of the [125I]-labeled compound in rats after intravenous injection was evaluated in adrenal at 1.00 hrs; value ranges from 0.83-0.85 (ID.kg/g); type: ADME, organism-based; summary of the method: as §1
Rattus norvegicus [3] = assay: The biodistribution of the [125I]-labeled compound in rats after intravenous injection was evaluated in adrenal at 4.00 hrs; value ranges from 0.90-0.97 (ID.kg/g); type: ADME, organism-based; summary of the method: as §1
Rattus norvegicus [4] = assay: The biodistribution of the [125I]-labeled compound in rats after intravenous injection was evaluated in blood at 0.25 hrs (ID.kg/g); type: ADME, organism-based; summary of the method: as §1
Rattus norvegicus [5] = assay: The biodistribution of the [125I]-labeled compound in rats after intravenous injection was evaluated in blood at 1.00 hrs (ID.kg/g); type: ADME, organism-based; summary of the method: as §1
Rattus norvegicus [6] = assay: The biodistribution of the [125I]-labeled compound in rats after intravenous injection was evaluated in blood at 4.00 hrs (ID.kg/g); type: ADME, organism-based; summary of the method: as §1
Rattus norvegicus [7] = assay: The biodistribution of the [125I]-labeled compound in rats after intravenous injection was evaluated in brain at 0.25 hrs (ID.kg/g); type: ADME, organism-based; summary of the method: as §1
Rattus norvegicus [8] = assay: The biodistribution of the [125I]-labeled compound in rats after intravenous injection was evaluated in heart at 0.25 hrs; value ranges from 0.11-0.15 (ID.kg/g); type: ADME, organism-based; summary of the method: as §1
Rattus norvegicus [9] = assay: The biodistribution of the [125I]-labeled compound in rats after intravenous injection was evaluated in heart at 1.00 hrs (ID.kg/g); type: ADME, organism-based; summary of the method: as §1
Rattus norvegicus [10] = assay: The biodistribution of the [125I]-labeled compound in rats after intravenous injection was evaluated in lung at 4.00 hrs; value ranges from 0.19-0.25 (ID.kg/g); type: ADME, organism-based
Summary of the method: (§2)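 Male Sprague-Dawley rats (250–300 g), under ether anesthesia, given 10–15 μCi of the NCA ¹²⁵I-labeled agent iv in 0.1 mL saline. Groups of N = 3 were killed at 0.25, 1 or 4 h. Blood and tissues were removed, weighed and counted in a γ-well scintillation counter. Values are mean % ID·kg/g (range).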

Rattus norvegicus [11] = assay: The biodistribution of the [125I]-labeled compound in rats after intravenous injection was evaluated in muscle at 0.25 hrs (ID.kg/g); type: ADME, organism-based, Muscle tissue
Summary of the method: (§3)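 Male Sprague-Dawley rats (250–300 g) under ether anesthesia given iv 0.1 mL saline containing 10–15 μCi of NCA ¹²⁵I-labeled agent (chloramine-T iodination, HPLC-purified). Groups of 3 killed at 0.25, 1 and 4 h. Blood and tissues excised, weighed and γ-counted. Values are mean (range) of % injected dose × body mass (kg) per gram of tissue.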

Rattus norvegicus [12] = assay: The biodistribution of the [125I]-labeled compound in rats after intravenous injection was evaluated in muscle at 4.00 hrs (ID.kg/g); type: ADME, organism-based, Muscle tissue; summary of the method: as §3
Rattus norvegicus [13] = assay: The biodistribution of the [125I]-labeled compound in rats after intravenous injection was evaluated in thyroid at 0.25 hrs; value ranges from 1.12-1.29 (ID.kg/g); type: ADME, organism-based, Thyroid gland; summary of the method: as §3
Rattus norvegicus [14] = assay: The biodistribution of the [125I]-labeled compound in rats after intravenous injection was evaluated in thyroid at 1.00 hrs; value ranges from 1.22-1.36 (ID.kg/g); type: ADME, organism-based, Thyroid gland; summary of the method: as §3
Rattus norvegicus [15] = assay: The biodistribution of the [125I]-labeled compound in rats after intravenous injection was evaluated in brain at 4.00 hrs; value ranges from 0.17-0.21 (ID.kg/g); type: ADME, organism-based; summary of the method: as §1
Rattus norvegicus [16] = assay: The biodistribution of the [125I]-labeled compound in rats after intravenous injection was evaluated in fat at 0.25 hr (ID. kg/g); type: ADME, organism-based, Adipose tissue; summary of the method: as §1
Rattus norvegicus [17] = assay: The biodistribution of the [125I]-labeled compound in rats after intravenous injection was evaluated in fat at 1.00 hrs (ID.kg/g); type: ADME, organism-based, Adipose tissue; summary of the method: as §1
Rattus norvegicus [18] = assay: The biodistribution of the [125I]-labeled compound in rats after intravenous injection was evaluated in brain at 1.00 hrs; value ranges from 0.23-0.32 (ID.kg/g); type: ADME, organism-based; summary of the method: as §1
Rattus norvegicus [19] = assay: The biodistribution of the [125I]-labeled compound in rats after intravenous injection was evaluated in fat at 4.00 hrs (ID.kg/g); type: ADME, organism-based, Adipose tissue; summary of the method: as §1
Rattus norvegicus [20] = assay: The biodistribution of the [125I]-labeled compound in rats after intravenous injection was evaluated in kidney at 4.00 hrs; value ranges from 0.18-0.23 (ID.kg/g); type: ADME, organism-based; summary of the method: as §2
Rattus norvegicus [21] = assay: The biodistribution of the [125I]-labeled compound in rats after intravenous injection was evaluated in liver at 0.25 hr; value ranges from 0.19-0.27 (ID.kg/g); type: ADME, organism-based; summary of the method: as §2
Rattus norvegicus [22] = assay: The biodistribution of the [125I]-labeled compound in rats after intravenous injection was evaluated in liver at 4.00 hrs; value ranges from 0.42-0.55 (ID.kg/g); type: ADME, organism-based; summary of the method: as §2
Rattus norvegicus [23] = assay: The biodistribution of the [125I]-labeled compound in rats after intravenous injection was evaluated in lung at 0.25 hrs; value ranges from 0.55-0.57 (ID.kg/g); type: ADME, organism-based; summary of the method: as §2
Rattus norvegicus [24] = assay: The biodistribution of the [125I]-labeled compound in rats after intravenous injection was evaluated in lung at 1.00 hrs; value ranges from 0.33-0.37 (ID.kg/g); type: ADME, organism-based; summary of the method: as §2
Rattus norvegicus [25] = assay: The biodistribution of the [125I]-labeled compound in rats after intravenous injection was evaluated in liver at 1.00 hrs; value ranges from 0.34-0.44 (ID.kg/g); type: ADME, organism-based; summary of the method: as §2
Rattus norvegicus [26] = assay: The biodistribution of the [125I]-labeled compound in rats after intravenous injection was evaluated in kidney at 0.25 hr; value ranges from 0.37-0.45 (ID.kg/g); type: ADME, organism-based; summary of the method: as §2
Rattus norvegicus [27] = assay: The biodistribution of the [125I]-labeled compound in rats after intravenous injection was evaluated in kidney at 1.00 hrs; value ranges from 0.29-0.35 (ID.kg/g); type: ADME, organism-based; summary of the method: as §2
Rattus norvegicus [28] = assay: The biodistribution of the [125I]-labeled compound in rats after intravenous injection was evaluated in heart at 4.00 hrs; value ranges from 0.05-0.06 (ID.kg/g); type: ADME, organism-based; summary of the method: as §2
Rattus norvegicus [29] = assay: The biodistribution of the [125I]-labeled compound in rats after intravenous injection was evaluated in thyroid at 4.00 hrs; value ranges from 3.21-5.02 (ID.kg/g); type: ADME, organism-based, Thyroid gland; summary of the method: as §3
Rattus norvegicus [30] = assay: The biodistribution of the [125I]-labeled compound in rats after intravenous injection was evaluated in muscle at 1.00 hrs (ID.kg/g); type: ADME, organism-based, Muscle tissue; summary of the method: as §3

CC(C)CN1CCN(c2ccc(I)cc2)CC1
Biodistribution (Rattus norvegicus [1]): 0.61%
Biodistribution (Rattus norvegicus [2]): 0.85%
Biodistribution (Rattus norvegicus [3]): 0.97%
Biodistribution (Rattus norvegicus [4]): 0.01 % ID·kg/g
Biodistribution (Rattus norvegicus [5]): 0.01 % ID·kg/g
Biodistribution (Rattus norvegicus [6]): 0.01 % ID·kg/g
Biodistribution (Rattus norvegicus [7]): 0.25%
Biodistribution (Rattus norvegicus [8]): 0.15%
Biodistribution (Rattus norvegicus [9]): 0.09%
Biodistribution (Rattus norvegicus [10]): 0.25%
Biodistribution (Rattus norvegicus [11]): 0.03 % ID·kg/g
Biodistribution (Rattus norvegicus [12]): 0.03 %ID·kg/g
Biodistribution (Rattus norvegicus [13]): 1.29%
Biodistribution (Rattus norvegicus [14]): 1.36%
Biodistribution (Rattus norvegicus [15]): 0.21%
Biodistribution (Rattus norvegicus [16]): 0.02 % ID·kg/g
Biodistribution (Rattus norvegicus [17]): 0.02 % ID·kg/g
Biodistribution (Rattus norvegicus [18]): 0.32%
Biodistribution (Rattus norvegicus [19]): 0.04%
Biodistribution (Rattus norvegicus [20]): 0.23%
Biodistribution (Rattus norvegicus [21]): 0.27%
Biodistribution (Rattus norvegicus [22]): 0.55%
Biodistribution (Rattus norvegicus [23]): 0.57%
Biodistribution (Rattus norvegicus [24]): 0.37%
Biodistribution (Rattus norvegicus [25]): 0.44%
Biodistribution (Rattus norvegicus [26]): 0.45%
Biodistribution (Rattus norvegicus [27]): 0.35%
Biodistribution (Rattus norvegicus [28]): 0.07%
Biodistribution (Rattus norvegicus [29]): 5.02%
Biodistribution (Rattus norvegicus [30]): 0.02 %ID·kg/g
